How the values were obtained:
[1] = target: T1, Phosphatidylinositol 4,5-bisphosphate 3-kinase catalytic subunit delta isoform (Homo sapiens, UniProt O00329); assay: Inhibition of PI3Kdelta (unknown origin) using diC8-PI(4,5)P2 as substrate incubated for 3 hrs in presence of ATP by fluorescence polarization assay
T1 sequence (O00329 whole entry): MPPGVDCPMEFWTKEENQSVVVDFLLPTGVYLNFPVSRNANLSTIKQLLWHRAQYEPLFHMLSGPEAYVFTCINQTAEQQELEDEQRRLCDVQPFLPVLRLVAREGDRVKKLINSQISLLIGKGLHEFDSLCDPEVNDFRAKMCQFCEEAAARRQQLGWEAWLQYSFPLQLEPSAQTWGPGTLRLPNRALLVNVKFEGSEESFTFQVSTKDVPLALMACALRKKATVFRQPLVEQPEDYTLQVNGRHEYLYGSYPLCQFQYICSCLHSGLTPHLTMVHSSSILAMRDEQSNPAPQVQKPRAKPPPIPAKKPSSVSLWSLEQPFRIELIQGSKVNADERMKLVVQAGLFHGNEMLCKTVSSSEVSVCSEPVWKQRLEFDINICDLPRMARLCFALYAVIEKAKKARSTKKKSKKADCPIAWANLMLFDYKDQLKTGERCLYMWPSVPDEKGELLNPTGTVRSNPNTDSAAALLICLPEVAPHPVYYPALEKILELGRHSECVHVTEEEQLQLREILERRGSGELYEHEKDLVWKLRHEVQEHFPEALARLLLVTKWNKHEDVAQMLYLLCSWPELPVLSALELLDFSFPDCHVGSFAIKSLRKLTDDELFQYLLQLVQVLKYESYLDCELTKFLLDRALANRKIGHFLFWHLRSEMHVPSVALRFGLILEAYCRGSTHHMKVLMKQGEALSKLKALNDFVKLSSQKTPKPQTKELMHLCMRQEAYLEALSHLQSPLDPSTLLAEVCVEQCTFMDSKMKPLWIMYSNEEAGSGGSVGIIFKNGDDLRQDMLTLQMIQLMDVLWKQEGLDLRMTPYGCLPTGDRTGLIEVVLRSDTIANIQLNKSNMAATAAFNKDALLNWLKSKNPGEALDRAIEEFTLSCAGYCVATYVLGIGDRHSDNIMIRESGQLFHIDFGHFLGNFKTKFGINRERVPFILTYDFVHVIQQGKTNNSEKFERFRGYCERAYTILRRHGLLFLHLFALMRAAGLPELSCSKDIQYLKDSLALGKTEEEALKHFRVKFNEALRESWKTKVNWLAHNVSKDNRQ
Summary of the method: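 Fluorescence polarization competition assay, 10 μL reactions at pH 7: 2.5 mM MgCl₂, 5 mM HEPES, ATP, 10 mM DTT, 50 ng PI3K isoform, diC8-PI(4,5)P2 substrate. After 3 h at room temperature, reactions were chelator-quenched. Phosphoinositide binding protein and fluorophore-labelled tracer were added, then 1 h dark equilibration and polarization read.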

[2] = test system: HCT-116; assay: Induction of apoptosis in human HCT116 cells assessed as viable cells at 0.25 uM measured after 24 hrs by annexin-v-FITC/propidium iodide staining based FACScan flow cytometry analysis (reference value: 78.5 %); type: functional; conditions: HCT-116, 24 h, read-out: Activity
[3] = test system: HCT-116; assay: Induction of apoptosis in human HCT116 cells assessed as late apoptotic cells at 1 uM measured after 24 hrs by annexin-v-FITC/propidium iodide staining based FACScan flow cytometry analysis (reference value: 9.61 %); type: functional
[4] = test system: HCT-116; assay: Cell cycle arrest in human HCT116 cells assessed as accumulation at G1 phase at 0.25 uM measured after 24 hrs by propidium iodide staining based flow cytometry analysis (reference value: 42.01 %); type: functional
[5] = test system: HCT-116; assay: Induction of apoptosis in human HCT116 cells assessed as early apoptotic cells at 0.25 uM measured after 24 hrs by annexin-v-FITC/propidium iodide staining based FACScan flow cytometry analysis (reference value: 10.0 %); type: functional
[6] = test system: A549; assay: Antiproliferative activity against human A549 cells assessed as reduction in cell viability after 48 hrs by MTT assay; type: functional, cell-based; conditions: A549, 48 h
[7] = test system: HCT-116; assay: Antitumour activity against human HCT116 cells xenografted in nude mouse assessed as tumour growth inhibition at 10 mg/kg, ig administered every 3 days for 3 weeks and measured after 3 weeks relative to control; type: functional; conditions: HCT-116, po, read-out: TGI
Summary of the method: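 HCT-116 cells (5 × 10^6 per animal) injected into right flank of nude mice; at ~100 mm³ tumours, randomized into groups of 6. Dosed 10 mg/kg in 5% CMC-Na intragastrically every three days for three weeks; vehicle control 5% CMC-Na. Body weight and tumour size recorded every three days, volume = 0.5 × length × width²; tumours excised and weighed at end. Mean ± SD.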

[8] = test system: HCT-116; assay: Induction of apoptosis in human HCT116 cells assessed as early apoptotic cells at 0.5 uM measured after 24 hrs by annexin-v-FITC/propidium iodide staining based FACScan flow cytometry analysis (reference value: 10.0 %); type: functional
[9] = test system: HCT-116; assay: Induction of apoptosis in human HCT116 cells assessed as necrotic cells at 1 uM measured after 24 hrs by annexin-v-FITC/propidium iodide staining based FACScan flow cytometry analysis (reference value: 1.87 %); type: functional
[10] = test system: HCT-116; assay: Cell cycle arrest in human HCT116 cells assessed as accumulation at G1 phase at 0.5 uM measured after 24 hrs by propidium iodide staining based flow cytometry analysis (reference value: 42.01 %); type: functional

IC50 [1]: 120 nM
IC50 [6]: 60 nM
SMILES: O=c1oc2ccccc2c2nn(CN3CCN(S(=O)(=O)c4ccc(Cl)c([N+](=O)[O-])c4)CC3)cc12
viability at 0.25 µM [2]: 56%
Activity [3]: 36.9%
Activity [4]: 46.87%
Activity [5]: 16.1%
inhibition in vivo at 10 mg/kg [7]: 66.4%
Activity [8]: 17.1%
Activity [9]: 1.04%
Activity [10]: 50.95%

Reference: ChEMBL document CHEMBL4359902, “Development of novel chromeno[4,3-c]pyrazol-4(2H)-one derivates bearing sulfonylpiperazine as antitumor inhibitors targeting PI3Kα” (Eur J Med Chem, 2019)
